ChEMBL document CHEMBL5108074 (J Med Chem, 2022)
Converted amounts (≈) assume the structure as drawn.

Assays:
[1] = Apparent permeability of the compound across apical side to basolateral side in human Caco-2 cells incubated for 1 hr by LC-MS/MS analysis; conditions: for Papp: caco-2, 1 h
[2] = Metabolic stability in human liver microsomes assessed as intrinsic clearance per mg of protein measured upto 60 mins in presence of NADPH regenerating system by LC-MS/MS analysis; format: ADME, Microsome; conditions: for microsomal intrinsic clearance: microsomes, 1 h
Plasma kallikrein [3] = molecular target: T1, Plasma kallikrein (Homo sapiens, UniProt P03952); test: Inhibition of human plasma kallikrein using H-D-Pro-Phe-Arg-AFC as flurogenic substrate preincubated for 5 mins followed by substrate addition by fluorometer analysis; format: cell-free
[4] = Thermodynamic solubility of the compound in FaSSIF at 1 mg/ml at pH 6.5 measured after 4 hrs; format: physicochemical; conditions: for Therm_solubility: simulated gi fluid, pH 6.5, 4 h
Summary of the method: (§1)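 Compound (nominal 1 or 100 mg/mL as free base) added to biorelevant medium preheated to 37 °C: FaSSGF at pH 1.6 or FaSSIF at pH 6.5. Vortexed, then shaken 4 h at 37 °C (~500 rpm). Centrifuged at 15000g for 10 min at 37 °C. Supernatant diluted and quantified against calibration standards. Crystalline material used where stated.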

[5] = Thermodynamic solubility of the compound in FaSSGF at 1 mg/ml at pH 1.6 measured after 4 hrs; format: physicochemical; conditions: for solubility thermodynamic at 4 h: FaSSGF, pH 1.6, read-out: Therm_solubility; summary of the method: as §1
[6] = Clearance in Sprague-Dawley rat blood at 1 mg/kg, iv measured upto 24 hrs by LC-MS analysis; format: ADME, organism-based; conditions: whole blood
Summary of the method: (§2)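 Male Sprague-Dawley rats, two per route, single dose. IV: 1 mg/kg given as 1 mL/kg of a nominal 1 mg/mL formulation in vehicle. PO: 10 mg/kg given as 5 mL/kg of a 2 mg/mL formulation. PK parameters from noncompartmental analysis. Clearance expressed relative to rat liver blood flow of 80 mL/min/kg.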

[7] = Clearance in Sprague-Dawley rat assessed as liver blood flow at 1 mg/kg, iv measured upto 24 hrs by LC-MS analysis; format: ADME, organism-based; conditions: in vivo; summary of the method: as §2
[8] = Half life in Sprague-Dawley rat at 10 mg/kg, po and 1 mg/kg, iv measured upto 24 hrs by LC-MS analysis; format: ADME, organism-based; conditions: in vivo; summary of the method: as §2
[9] = Oral bioavailability in Sprague-Dawley rat at 10 mg/kg measured upto 24 hrs by LC-MS analysis; format: ADME, organism-based; conditions: in vivo; summary of the method: as §2
[10] = Kinetic solubility of the compound in 0.1N HCl
[11] = Kinetic solubility of the compound in aqueous assay buffer at pH 7.7
[12] = Thermodynamic solubility of the compound in FaSSIF at 1 mg/ml at pH 6.5 using crystalline form of sample measured after 4 hrs; format: physicochemical; conditions: simulated gi fluid, pH 6.5, 4 h; summary of the method: as §1
[13] = Thermodynamic solubility of the compound in FaSSGF at 1 mg/ml at pH 1.6 using crystalline form of sample measured after 4 hrs; format: physicochemical; conditions: pH 1.6, 4 h; summary of the method: as §1
[14] = Clearance in Beagle dog blood at 1 mg/kg, iv measured upto 24 hrs by LC-MS analysis; format: ADME, organism-based, Canis lupus familiaris; conditions: whole blood
[15] = Clearance in Beagle dog assessed as liver blood flow at 1 mg/kg, iv measured upto 24 hrs by LC-MS analysis; format: ADME, organism-based, Canis lupus familiaris; conditions: in vivo
[16] = Volume of distribution at steady state in Beagle dog at 1 mg/kg, po and 1 mg/kg, iv measured upto 24 hrs by LC-MS analysis; format: ADME, organism-based, Canis lupus familiaris; conditions: in vivo
[17] = Oral bioavailability in Beagle dog at 1 mg/kg measured upto 24 hrs by LC-MS analysis; format: ADME, organism-based, Canis lupus familiaris; conditions: in vivo
[18] = molecular target: Voltage-gated inwardly rectifying potassium channel KCNH2 (Homo sapiens, UniProt Q12809); test: Inhibition of hERG expressed in CHO cells by whole cell patch clamp assay; format: toxicity, cell-based
Summary of the method: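 hERG K+ current recorded by automated whole-cell patch clamp in CHO cells stably expressing hERG. Concentrations tested up to a maximum of 33 μM.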

Cytochrome P450 1A2 = molecular target: T2, Cytochrome P450 1A2 (Homo sapiens, UniProt P05177); test: Inhibition of CYP1A2 in human liver microsomes assessed as reduction in acetaminophen metabolite formation incubated for 30 mins in presence of NADPH by LC-MS/MS analysis; format: ADME, Microsome
T2 sequence (P05177 whole entry): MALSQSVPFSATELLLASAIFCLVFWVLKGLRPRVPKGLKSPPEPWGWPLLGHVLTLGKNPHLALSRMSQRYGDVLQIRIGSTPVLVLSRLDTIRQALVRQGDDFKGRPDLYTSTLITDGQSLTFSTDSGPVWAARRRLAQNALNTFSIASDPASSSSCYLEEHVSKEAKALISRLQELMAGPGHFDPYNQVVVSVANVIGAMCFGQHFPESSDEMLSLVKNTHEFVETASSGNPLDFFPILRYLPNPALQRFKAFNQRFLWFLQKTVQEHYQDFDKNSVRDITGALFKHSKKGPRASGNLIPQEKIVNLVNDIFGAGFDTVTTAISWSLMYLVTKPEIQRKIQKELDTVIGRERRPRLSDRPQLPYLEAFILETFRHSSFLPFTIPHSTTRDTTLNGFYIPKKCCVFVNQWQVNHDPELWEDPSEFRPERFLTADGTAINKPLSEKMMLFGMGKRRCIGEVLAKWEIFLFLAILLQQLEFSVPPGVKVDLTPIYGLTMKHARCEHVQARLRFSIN

Cytochrome P450 2B6 = Cytochrome P450 2B6 (Homo sapiens, UniProt P20813); test: Inhibition of CYP2B6 in human liver microsomes assessed as reduction in hydroxybupropion metabolite formation incubated for 30 mins in presence of NADPH by LC-MS/MS analysis; format: ADME, Microsome
Cytochrome P450 2C8 = Cytochrome P450 2C8 (Homo sapiens, UniProt P10632); test: Inhibition of CYP2C8 in human liver microsomes assessed as reduction in 6 alpha-hydroxypaclitaxel metabolite formation incubated for 30 mins in presence of NADPH by LC-MS/MS analysis; format: ADME, Microsome
Cytochrome P450 2C9 = Cytochrome P450 2C9 (Homo sapiens, UniProt P11712); test: Inhibition of CYP2C9 in human liver microsomes assessed as reduction in 4 hydroxy-diclofenac metabolite formation incubated for 30 mins in presence of NADPH by LC-MS/MS analysis; format: ADME, Microsome
Cytochrome P450 2C19 = Cytochrome P450 2C19 (Homo sapiens, UniProt P33261); test: Inhibition of CYP2C19 in human liver microsomes assessed as reduction in 4-hydroxymephenytoin metabolite formation incubated for 30 mins in presence of NADPH by LC-MS/MS analysis; format: ADME, Microsome
Cytochrome P450 2D6 = Cytochrome P450 2D6 (Homo sapiens, UniProt P10635); test: Inhibition of CYP2D6 in human liver microsomes assessed as reduction in dextrorphan metabolite formation incubated for 30 mins in presence of NADPH by LC-MS/MS analysis; format: ADME, Microsome
Cytochrome P450 3A4 [19] = molecular target: T3, Cytochrome P450 3A4 (Homo sapiens, UniProt P08684); test: Inhibition of CYP3A4 in human liver microsomes assessed as reduction in 6beta-hydroxymidazolam metabolite formation using midazolam as substrate incubated for 30 mins in presence of NADPH by LC-MS/MS analysis; format: ADME, Microsome
Cytochrome P450 3A4 [20] = molecular target: T3, Cytochrome P450 3A4; test: Inhibition of CYP3A4 in human liver microsomes assessed as reduction in 6beta-hydroxytestosterone metabolite formation using testosterone as substrate incubated for 30 mins in presence of NADPH by LC-MS/MS analysis; format: ADME, Microsome
Plasma kallikrein [21] = molecular target: T1, Plasma kallikrein; test: Inhibition of DXS induced human whole plasma kallikrein using H-D-Pro-Phe-Arg-AFC as substrate preincubated for 5 mins followed by DXS stimulation by fluorometer analysis; format: cell-free
[22] = Half life in Beagle dog at 1 mg/kg, po and 1 mg/kg, iv measured upto 24 hrs by LC-MS analysis; format: ADME, organism-based, Canis lupus familiaris; conditions: in vivo

T1 sequence (P03952 20-390 limits assumed): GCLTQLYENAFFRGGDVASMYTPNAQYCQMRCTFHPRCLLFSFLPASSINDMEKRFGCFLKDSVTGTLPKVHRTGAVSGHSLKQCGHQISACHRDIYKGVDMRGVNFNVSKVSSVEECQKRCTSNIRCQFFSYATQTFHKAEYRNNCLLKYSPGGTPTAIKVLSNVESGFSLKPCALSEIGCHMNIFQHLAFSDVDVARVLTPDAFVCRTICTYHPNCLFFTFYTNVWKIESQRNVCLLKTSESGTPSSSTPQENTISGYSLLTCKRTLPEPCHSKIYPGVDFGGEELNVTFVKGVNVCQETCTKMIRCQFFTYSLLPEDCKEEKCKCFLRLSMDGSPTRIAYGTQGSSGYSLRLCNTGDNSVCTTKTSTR
T1 sequence (P03952 391-638 limits assumed): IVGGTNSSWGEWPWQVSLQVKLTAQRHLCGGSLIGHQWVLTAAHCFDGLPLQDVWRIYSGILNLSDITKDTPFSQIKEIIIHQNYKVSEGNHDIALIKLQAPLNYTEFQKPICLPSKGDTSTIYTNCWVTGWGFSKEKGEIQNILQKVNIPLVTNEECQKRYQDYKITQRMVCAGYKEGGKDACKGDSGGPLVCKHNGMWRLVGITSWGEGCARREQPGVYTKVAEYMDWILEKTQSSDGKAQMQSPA
T3 sequence (P08684 whole entry): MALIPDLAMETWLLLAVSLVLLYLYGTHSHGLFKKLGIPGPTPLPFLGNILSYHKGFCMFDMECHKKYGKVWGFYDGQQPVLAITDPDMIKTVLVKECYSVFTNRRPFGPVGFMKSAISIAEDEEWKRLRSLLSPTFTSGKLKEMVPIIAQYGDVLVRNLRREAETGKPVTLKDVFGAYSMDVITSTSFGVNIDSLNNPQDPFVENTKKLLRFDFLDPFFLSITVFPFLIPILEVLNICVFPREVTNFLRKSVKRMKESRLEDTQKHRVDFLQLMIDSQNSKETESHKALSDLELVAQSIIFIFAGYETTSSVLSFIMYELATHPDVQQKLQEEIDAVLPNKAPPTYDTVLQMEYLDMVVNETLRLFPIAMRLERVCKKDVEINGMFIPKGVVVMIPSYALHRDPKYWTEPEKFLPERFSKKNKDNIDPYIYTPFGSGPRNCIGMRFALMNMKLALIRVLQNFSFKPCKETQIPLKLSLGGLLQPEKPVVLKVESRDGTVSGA
Sequence of Cytochrome P450 2C19 (P33261 whole entry): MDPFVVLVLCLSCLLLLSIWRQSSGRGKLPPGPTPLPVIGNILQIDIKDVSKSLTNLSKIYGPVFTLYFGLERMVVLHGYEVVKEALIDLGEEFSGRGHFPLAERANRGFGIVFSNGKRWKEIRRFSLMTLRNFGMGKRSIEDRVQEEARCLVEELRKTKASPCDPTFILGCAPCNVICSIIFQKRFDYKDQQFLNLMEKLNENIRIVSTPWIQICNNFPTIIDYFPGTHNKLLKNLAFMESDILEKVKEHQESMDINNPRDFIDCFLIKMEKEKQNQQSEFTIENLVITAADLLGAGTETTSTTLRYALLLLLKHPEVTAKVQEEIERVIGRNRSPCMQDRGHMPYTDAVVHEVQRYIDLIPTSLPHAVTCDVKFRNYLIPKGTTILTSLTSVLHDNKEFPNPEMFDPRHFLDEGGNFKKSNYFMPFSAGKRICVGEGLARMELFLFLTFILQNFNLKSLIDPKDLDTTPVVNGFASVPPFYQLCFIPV
Sequence of Voltage-gated inwardly rectifying potassium channel KCNH2 (Q12809 whole entry): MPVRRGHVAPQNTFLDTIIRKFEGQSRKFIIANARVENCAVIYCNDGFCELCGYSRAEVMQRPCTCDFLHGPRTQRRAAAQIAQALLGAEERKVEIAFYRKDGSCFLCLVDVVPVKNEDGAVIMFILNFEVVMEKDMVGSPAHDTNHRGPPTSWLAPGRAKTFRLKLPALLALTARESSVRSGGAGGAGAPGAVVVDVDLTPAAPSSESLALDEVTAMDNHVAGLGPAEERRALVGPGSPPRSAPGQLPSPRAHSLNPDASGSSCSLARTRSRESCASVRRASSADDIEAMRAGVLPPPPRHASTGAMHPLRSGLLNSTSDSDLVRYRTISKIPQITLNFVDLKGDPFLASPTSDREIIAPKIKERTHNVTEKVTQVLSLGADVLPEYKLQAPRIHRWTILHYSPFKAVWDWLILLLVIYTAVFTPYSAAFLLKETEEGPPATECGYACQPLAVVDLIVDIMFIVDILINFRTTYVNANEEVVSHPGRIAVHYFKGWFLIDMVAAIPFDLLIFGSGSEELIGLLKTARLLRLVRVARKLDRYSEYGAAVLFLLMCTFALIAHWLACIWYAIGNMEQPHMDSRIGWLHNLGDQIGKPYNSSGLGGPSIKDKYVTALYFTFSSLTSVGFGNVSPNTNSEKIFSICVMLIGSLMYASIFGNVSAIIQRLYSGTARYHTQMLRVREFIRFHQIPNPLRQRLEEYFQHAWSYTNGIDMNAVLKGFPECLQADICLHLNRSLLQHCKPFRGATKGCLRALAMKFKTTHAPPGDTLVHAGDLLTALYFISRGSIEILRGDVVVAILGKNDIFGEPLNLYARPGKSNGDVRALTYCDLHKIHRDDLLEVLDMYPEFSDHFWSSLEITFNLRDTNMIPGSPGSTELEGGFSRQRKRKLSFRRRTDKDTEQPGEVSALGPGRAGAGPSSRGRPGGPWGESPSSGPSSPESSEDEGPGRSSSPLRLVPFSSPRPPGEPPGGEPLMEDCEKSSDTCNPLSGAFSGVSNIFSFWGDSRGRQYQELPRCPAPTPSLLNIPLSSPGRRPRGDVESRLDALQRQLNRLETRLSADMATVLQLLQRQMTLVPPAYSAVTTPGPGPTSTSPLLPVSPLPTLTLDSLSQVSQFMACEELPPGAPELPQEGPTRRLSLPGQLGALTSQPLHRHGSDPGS
Sequence of Cytochrome P450 2C9 (P11712 whole entry): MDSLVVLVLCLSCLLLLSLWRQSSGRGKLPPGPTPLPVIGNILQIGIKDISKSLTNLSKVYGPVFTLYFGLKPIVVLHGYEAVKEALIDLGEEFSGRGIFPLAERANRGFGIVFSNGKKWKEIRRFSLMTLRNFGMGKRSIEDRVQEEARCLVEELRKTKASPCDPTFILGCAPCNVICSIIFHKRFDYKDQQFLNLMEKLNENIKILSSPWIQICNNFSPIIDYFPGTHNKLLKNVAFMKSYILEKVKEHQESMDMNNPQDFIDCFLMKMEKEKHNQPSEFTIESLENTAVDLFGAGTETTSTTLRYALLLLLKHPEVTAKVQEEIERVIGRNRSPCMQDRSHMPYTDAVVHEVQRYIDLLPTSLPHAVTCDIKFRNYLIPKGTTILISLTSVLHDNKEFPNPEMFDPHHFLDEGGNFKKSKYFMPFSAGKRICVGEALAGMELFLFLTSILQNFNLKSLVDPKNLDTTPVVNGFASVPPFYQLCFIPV
Sequence of Cytochrome P450 2D6 (P10635 whole entry): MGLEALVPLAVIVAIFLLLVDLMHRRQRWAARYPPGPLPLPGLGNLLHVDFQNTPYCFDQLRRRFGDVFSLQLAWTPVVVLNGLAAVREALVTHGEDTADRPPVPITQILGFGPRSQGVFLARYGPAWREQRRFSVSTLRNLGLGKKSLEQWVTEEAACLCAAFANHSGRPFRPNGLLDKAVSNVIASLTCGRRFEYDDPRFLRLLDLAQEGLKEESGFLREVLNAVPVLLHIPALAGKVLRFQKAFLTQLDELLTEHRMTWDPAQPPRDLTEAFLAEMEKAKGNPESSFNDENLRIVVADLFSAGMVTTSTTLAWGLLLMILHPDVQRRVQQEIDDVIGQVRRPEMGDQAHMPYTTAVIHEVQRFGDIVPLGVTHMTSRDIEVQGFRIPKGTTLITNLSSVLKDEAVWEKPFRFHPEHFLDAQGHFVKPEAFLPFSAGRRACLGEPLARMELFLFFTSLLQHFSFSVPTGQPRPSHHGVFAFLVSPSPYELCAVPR
Sequence of Cytochrome P450 2B6 (P20813 whole entry): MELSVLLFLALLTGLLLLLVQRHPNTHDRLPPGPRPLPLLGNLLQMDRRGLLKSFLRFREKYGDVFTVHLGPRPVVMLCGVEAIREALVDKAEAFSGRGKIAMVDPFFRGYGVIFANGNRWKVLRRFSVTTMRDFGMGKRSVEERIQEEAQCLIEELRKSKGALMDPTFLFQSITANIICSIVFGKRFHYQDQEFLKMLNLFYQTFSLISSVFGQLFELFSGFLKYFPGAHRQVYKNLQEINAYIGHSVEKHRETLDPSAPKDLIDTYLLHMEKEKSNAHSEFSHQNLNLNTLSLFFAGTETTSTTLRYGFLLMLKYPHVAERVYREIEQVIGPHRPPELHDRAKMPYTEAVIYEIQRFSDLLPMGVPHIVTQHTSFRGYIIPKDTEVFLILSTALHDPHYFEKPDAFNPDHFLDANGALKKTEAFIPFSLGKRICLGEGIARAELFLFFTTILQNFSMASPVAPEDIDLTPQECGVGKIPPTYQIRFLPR
Sequence of Cytochrome P450 2C8 (P10632 whole entry): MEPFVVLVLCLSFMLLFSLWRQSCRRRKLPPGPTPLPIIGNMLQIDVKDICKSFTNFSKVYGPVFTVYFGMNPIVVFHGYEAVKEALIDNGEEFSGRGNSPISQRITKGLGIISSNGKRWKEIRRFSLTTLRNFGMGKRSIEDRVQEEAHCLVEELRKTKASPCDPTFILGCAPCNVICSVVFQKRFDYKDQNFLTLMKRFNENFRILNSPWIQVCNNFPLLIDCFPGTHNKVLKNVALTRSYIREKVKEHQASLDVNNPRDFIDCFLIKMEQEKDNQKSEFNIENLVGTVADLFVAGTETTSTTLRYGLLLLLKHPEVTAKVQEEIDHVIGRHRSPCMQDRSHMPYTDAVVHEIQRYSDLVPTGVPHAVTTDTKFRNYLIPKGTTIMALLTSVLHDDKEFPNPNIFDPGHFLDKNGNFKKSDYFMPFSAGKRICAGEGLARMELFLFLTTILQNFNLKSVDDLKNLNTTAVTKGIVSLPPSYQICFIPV

Row | SMILES | IC50 (Plasma kallikrein [3]) | clearance [6] | LBF [7] | t1/2 [8] | F [9] | Papp [1] | microsomal intrinsic clearance [2] | solubility kinetic [10] | solubility kinetic [11] | also measured
1 | Nc1cccc2cc(CNC(=O)c3cnn(Cc4ccc(Cn5ccccc5=O)cc4)c3)ccc12 |  |  |  |  |  |  |  |  |  | Papp A→B at 1 h ([1]; Caco-2): 2 ×10⁻⁶ cm/s; microsomal CLint ([2]; liver microsomes, read-out: CLH): 37 µL/min/mg
2 | COCc1nn(Cc2ccc(Cn3ccccc3=O)cc2)cc1C(=O)NCc1nccc(OC)c1C | 0.0041 µM | 35 mL/min/kg | 44% | 1 h | 31% |  |  |  |  | Therm_solubility [4]: 110 µg/mL; solubility thermodynamic at 4 h [5]: 970 µg/mL (≈ 1990 µM)
3 | COCc1nn(Cc2ccc(Cn3ccccc3=O)cc2)cc1C(=O)NCc1c(F)ccc(OC)c1F | 0.006 µM | 23.7 mL/min/kg | 30% | 0.7 h | 64% | 18 10^-6 cm/s | 92 µL/min | > 120 µg/mL | > 120 µg/mL | Therm_solubility [12]: 9 µg/mL; Therm_solubility [13]: 9 µg/mL; clearance [14]: 24.5 mL/min/kg; LBF [15]: 74%; Vdss [16]: 0.36 L/kg; F [17]: 16%; IC50 [18]: > 33 µM; IC50 (Cytochrome P450 1A2): > 25 µM; IC50 (Cytochrome P450 2B6): > 25 µM; IC50 (Cytochrome P450 2C8): 14 µM; IC50 (Cytochrome P450 2C9): 13 µM; IC50 (Cytochrome P450 2C19): > 25 µM; IC50 (Cytochrome P450 2D6): > 25 µM; IC50 (Cytochrome P450 3A4 [19]): 19 µM; IC50 (Cytochrome P450 3A4 [20]): 11 µM; IC50 (Plasma kallikrein [21]): 0.5 µM
4 | COCc1nn(Cc2ccc(Cn3ccccc3=O)cc2)cc1C(=O)NCc1c(C#N)ccc(OC)c1F | 0.001 µM | 27.6 mL/min/kg | 35% | 1.1 h | 20% | 14 10^-6 cm/s | 58 µL/min | > 120 µg/mL | > 120 µg/mL | solubility thermodynamic at 4 h ([4]; FaSSIF, pH 6.5, read-out: Therm_solubility): 31 µg/mL (≈ 60.1 µM); solubility thermodynamic at 4 h [5]: 21 µg/mL (≈ 40.7 µM)
5 | COCc1nn(Cc2ccc(Cn3ccccc3=O)cc2)cc1C(=O)NCc1cccc(OC)c1F | 0.017 µM |  |  |  |  | 25 10^-6 cm/s | 45 µL/min | > 120 µg/mL | > 120 µg/mL | 
6 | COc1ccc(F)c(CNC(=O)c2cn(Cc3ccc(Cn4ccccc4=O)cc3)nc2CN(C)C)c1F | 0.0063 µM |  |  |  |  | 14 10^-6 cm/s | 280 µL/min |  |  | 
7 | COc1ccnc(CNC(=O)c2cn(Cc3ccc(Cn4ccccc4=O)cc3)nc2C(F)(F)F)c1F |  | 11.1 mL/min/kg | 14% | 1.1 h | 97% | 17 10^-6 cm/s | 49 µL/min |  |  | Therm_solubility [4]: 20 µg/mL; Therm_solubility ([5]; buffer, pH 1.6, 4 h): 690 µg/mL; clearance [14]: 15.9 mL/min/kg; LBF [15]: 48%; Vdss [16]: 0.63 L/kg; t1/2 [22]: 0.9 h; F [17]: 32%; IC50 [18]: > 33 µM; IC50 (Cytochrome P450 1A2): > 25 µM; IC50 (Cytochrome P450 2C9): > 25 µM; IC50 (Cytochrome P450 2C19): > 25 µM; IC50 (Cytochrome P450 2D6): > 25 µM; IC50 (Cytochrome P450 3A4 [19]): > 25 µM; IC50 (Cytochrome P450 3A4 [20]): > 25 µM; IC50 (Plasma kallikrein [21]): 0.076 µM
